Assay outcomes: PubChem, Sanford-Burnham Center for Chemical Genomics
Only some compounds are listed: those with a hit (about 2.5% of all), similar ones and a draw of the others.
SENP8 block-1: SENP8 (human) protease inhibition | recombinant SENP8, Nedd8 substrate fluorescence | 360,000 tested, 0.64% active | AID 602440 | Q96LD8 | inhibition, % at 20 µM; in the data active means inhibition mostly above about 40%, no sharp cut-off; inactive means mostly below about 27%
SENP8 block-2: SENP8 protease inhibition; Q96LD8; purified SENP8, Z-RLRGG-aminoluciferin cleavage, luminescence; inhibition, % at 10 µM; 330,000 tested, 1.2% active; in the data active means inhibition above about 50%
SENP7 block: SENP7 protease inhibition; Q9BQF6; recombinant SENP7, Z-RLRGG-aminoluciferin luminescence, 40 min; inhibition, % at 5 µM; 330,000 tested, 1.5% active;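 active means inhibition above about 50% at the single test dose, limit read from the data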
SENP1 FRET inh: SENP1 (human) catalytic domain inhibition | Q9P0U3 | inhibition, % at 10 µM | AID 624204 | recombinant SENP1 catalytic domain, CyPet-SUMO1-YPet FRET cleavage | 360,000 tested, 0.21% active;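 active means inhibition at least 30% at 10 µM, raw YFP signal under a set limit, fluorescence ratio 0.5 to 1.5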
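Assay system: hSENP1 catalytic domain, recombinant. Amount: SENP1 enzyme, 20 pM final. Schedule: 50 min reaction, RT, dark. Technique: FRET, CFP and YFP emission. Control set: no-enzyme wells low, DMSO-plus-enzyme wells high control.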
SENP6 block: blocks the human protease SENP6 | AID 2599 | Recombinant SENP6 catalytic domain, aminoluciferin luminescence | Q9GZR1 | inhibition, % at 10 µM | 330,000 tested, 1.8% active;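 active means inhibition above about 50% at the single tested dose, limit read from the data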
Target sequence (Q9GZR1 628-1112 limits assumed): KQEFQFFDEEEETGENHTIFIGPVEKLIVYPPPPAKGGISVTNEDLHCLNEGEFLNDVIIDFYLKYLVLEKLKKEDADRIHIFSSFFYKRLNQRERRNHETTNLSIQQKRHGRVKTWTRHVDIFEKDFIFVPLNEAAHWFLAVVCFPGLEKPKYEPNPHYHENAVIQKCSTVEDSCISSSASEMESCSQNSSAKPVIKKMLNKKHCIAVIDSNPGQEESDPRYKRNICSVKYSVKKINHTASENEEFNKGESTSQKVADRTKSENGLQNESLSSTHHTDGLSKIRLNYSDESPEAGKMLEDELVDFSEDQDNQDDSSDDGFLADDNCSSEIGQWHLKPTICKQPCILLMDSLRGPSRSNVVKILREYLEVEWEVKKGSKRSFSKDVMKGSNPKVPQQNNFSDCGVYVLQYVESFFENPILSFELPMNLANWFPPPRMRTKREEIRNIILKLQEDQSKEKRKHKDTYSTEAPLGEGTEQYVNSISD
SENP8 confirm: human SENP8 inhibition, confirmed. shares compounds with SENP7 block. Recombinant SENP8, Z-RLRGG-aminoluciferin luminescence, 60 min. inhibition, % at 12.5 µM. 6,200 tested, 40% active. AID 488912;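 active means mean inhibition across replicates above about 50%, limit read from the data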
SENP6 confirm: human SENP6 inhibition, confirmed. AID 488915. inhibition, % at 12.5 µM. recombinant SENP6, Z-RLRGG-aminoluciferin luminescence. shares compounds with SENP7 block. 6,200 tested, 58% active
SENP7 conf: confirmation of human SENP7 protease inhibitors; shares compounds with SENP7 block; recombinant SENP7, Z-RLRGG-aminoluciferin luminescence, 40 min; inhibition, % at 12.5 µM; 6,200 tested, 69% active; AID 488917
Casp3 SENP sel: selectivity test for SENP inhibitors: human caspase-3 inhibition. 6,200 tested, 60% active. AID 488918. shares compounds with SENP7 block. inhibition, % at 12.5 µM. purified caspase-3, Z-DEVD-aminoluciferin luminescence, 60 min;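 active means mean inhibition above about 50%, limit read from the data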
SENP luc ctr: luminescence interference (SENP counter-screen). shares compounds with SENP7 block. Pre-incubated SENP8/Z-RLRGG-aminoluciferin, luciferase luminescence interference. inhibition, % at 12.5 µM. 6,200 tested, 39% active. AID 488919;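 active means mean inhibition above about 50% when retested at one dose, limit read from the data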
Of the large screens only hits and unclear results are named; the others gave an inactive call (follow-up assays come after a bar, where shown).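 How the source made its calls, unless noted: active means mean inhibition above about 50% in the one-dose retest (limit read from the data); inactive means the rest.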

O=C(/C=C/c1ccc(Cl)c([N+](=O)[O-])c1)Nc1cccnc1	none
O=C(Nc1ccc(F)cc1)c1nsc(Cl)c1Cl	SENP8 block-2 84, SENP7 block 83, SENP6 block 94 | SENP8 confirm 62 | SENP6 confirm 87 | SENP7 conf 97 | Casp3 SENP sel 90 | SENP luc ctr 57
Cc1c(N=Cc2nc3ccccc3n2C)c(=O)n(-c2ccccc2)n1C	SENP8 block-2 51.5, SENP7 block 83.4 | SENP8 confirm 58.4 | SENP6 confirm 79.8 | SENP7 conf 99.1 | Casp3 SENP sel 96.9 | SENP luc ctr inactive
CCn1c(N)c(C(=O)NC)sc1=S	none
Nc1cccc2cc(-c3ccccc3)oc12	SENP6 block 55 | SENP8 confirm inactive | SENP6 confirm inactive | SENP7 conf 72 | Casp3 SENP sel inactive | SENP luc ctr 53
Cc1occc1C(=O)Nc1cccc2ccccc12	SENP8 block-2 91, SENP7 block 95, SENP6 block 96 | SENP8 confirm inactive | SENP6 confirm 96 | SENP7 conf 102 | Casp3 SENP sel 91 | SENP luc ctr 94
Cc1cccc2cc(C#N)c(NCCNS(=O)(=O)c3ccc4c(c3)OCCO4)nc12	none
COc1cccc(/C=C/C(=O)Nc2ccc3c(c2)OCCO3)c1OC	SENP8 block-2 62, SENP7 block 76 | SENP8 confirm 79 | SENP6 confirm 77 | SENP7 conf 91 | Casp3 SENP sel 71 | SENP luc ctr 79
C(=N\NC1=Nc2cccc3cccc1c23)/c1ccccc1	SENP6 block 62 | SENP8 confirm inactive | SENP6 confirm inactive | SENP7 conf 83 | Casp3 SENP sel inactive | SENP luc ctr inactive
COc1c(O)cc2c(c1O)C1OC(CO)C(O)C(O)C1OC2=O (centres undefined)	none
COc1ccc(S(=O)(=O)N2CCCCC2)cc1NC(=O)CCOc1cc(C)ccc1C	none
O=C(c1coc2ccc(O)cc12)C1CC1	none
CN=c1scc(C)n1/N=C/c1ccc2c(c1)OCO2	SENP8 block-2 88.1, SENP7 block 97.0, SENP6 block 98.3 | SENP8 confirm 95.0 | SENP6 confirm 95.6 | SENP7 conf 101.7 | Casp3 SENP sel 94.7 | SENP luc ctr inactive
Cc1noc(C)c1COc1ccc(C(=O)Nc2ccccc2)cc1	none
NC(=O)NC(CC(=O)NNC(=O)c1ccccn1)c1ccccc1Cl (centres undefined)	none
O=C(Nc1ccc(F)cc1)C(c1cccc(F)c1)N1CCN(Cc2c(F)cccc2Cl)CC1 (centres undefined)	none (no result: SENP8 block-2, SENP7 block, SENP6 block)
O=C(Nc1nn[nH]n1)C12CC3CC(CC(C3)C1)C2	none
Cc1ccc(C(=O)O/N=C(\N)c2ccccc2)c(Cl)c1	SENP8 block-2 97, SENP7 block 99, SENP6 block 99 | SENP8 confirm inactive | SENP6 confirm inactive | SENP7 conf inactive | Casp3 SENP sel inactive | SENP luc ctr inactive
CN(CC(=O)Nc1ccc(F)cc1)C(=O)COC(=O)/C=C/c1ccccc1[N+](=O)[O-]	none
CCOc1ccc2oc(C(=O)Nc3ccc4c(c3)OCO4)c(C)c2c1	SENP8 block-2 65.3, SENP7 block 62.5, SENP6 block 72.5 | SENP8 confirm 63.0 | SENP6 confirm inactive | SENP7 conf 85.7 | Casp3 SENP sel 53.3 | SENP luc ctr inactive
CC(=O)N1C[C@H]2CON(C)[C@H]2C[C@H]1c1ccccc1	none (no result: SENP8 block-2, SENP7 block, SENP6 block)
NC(=O)c1sc2nc(-c3ccccc3)c3c(c2c1N)CCCC3	none
CC(=O)CSc1nc2ccccc2o1	none
